ChEMBL document CHEMBL1149127, “Synthesis and antitubulin activity of N1- and N4-substituted 3,5-dinitro sulfanilamides against African trypanosomes and Leishmania” (J Med Chem, 2004)

Experiments:
[1] = tested on: PC-3; experiment: In vitro cytotoxicity against mouse PC3 prostate cancer cell line.; assay type: functional, cell-based; conditions: Homo sapiens
[2] = tested on: Trypanosoma brucei; experiment: microbe, parasite or virus in culture; assay type: functional, organism-based
[3] = tested on: Leishmania donovani; experiment: Inhibitory concentration against Leishmania donovani axenic amastigotes was determined in vitro; assay type: functional, organism-based
[4] = tested on: Leishmania donovani; experiment: Inhibition percentage of Leishmanial tubulin assembly at a concentration of 10 uM.
In short: (§1)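 Leishmanial tubulin turbidity assay. Compounds added in 50% DMSO. Assembly started on ice by adding cold GTP in 25% DMSO. Turbidity followed at 351 nm while warming to 30 °C. Single-concentration tests run at 10 µM.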

[5] = tested on: J774; experiment: In vitro cytotoxicity against mouse J774 macrophages.; assay type: functional, cell-based
[6] = Inhibition of Leishmanial tubulin assembly; set-up: species or system Leishmania donovani; in short: as §1
[7] = molecular target: Tubulin (Sus scrofa) (UniProt P02554+P02550); experiment: Inhibition of porcine brain tubulin assembly at 40 uM
In short: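 Porcine brain tubulin purified by DEAE-Sepharose and a warm assembly cycle. Compound at 40 µM added in 100% DMSO. Assembly started on ice with cold GTP in water. Turbidity read at 351 nm while warming to 37 °C. Percent inhibition determined.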

[8] = tested on: Mus musculus; experiment: Average survival time for mice infected with Trypanosoma brucei ST1B 795 when treated with 20 mg/kg administered i.p.; assay type: functional; conditions: route intraperitoneal
In short: (§2)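 Female NMRI mice (20-25 g) were infected ip with 10⁴ T. b. brucei STIB 795 bloodstream forms and randomly assigned to groups of four. Starting 4 days after infection, 20 mg/kg was given ip for 4 consecutive days. Vehicle was DMSO diluted with water, with final DMSO below 10%. Day of death was recorded for each mouse.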

[9] = tested on: Mus musculus; experiment: Tested against Trypanosoma brucei strain ST1B 795 in mice as cured to tested at 20 mg/kg/day administered intraperitoneally; 0/4; assay type: functional; conditions: route intraperitoneal
[10] = Tested for toxicity against mice by intraperitoneal administration; No signs of toxicity; conditions: mouse, in vivo, ip
[11] = tested on: Tubulin (Leishmania donovani); experiment: Inhibition percentage of Leishmanial tubulin assembly at a concentration of 10 uM
[12] = tested on: Mus musculus; experiment: Average survival time for mice infected with Trypanosoma brucei ST1B 795 when treated with 20 mg/kg administered intraperitoneally; assay type: functional; conditions: route intraperitoneal; in short: as §2

Sequence of Tubulin (Sus scrofa) (P02550 whole entry, looked up): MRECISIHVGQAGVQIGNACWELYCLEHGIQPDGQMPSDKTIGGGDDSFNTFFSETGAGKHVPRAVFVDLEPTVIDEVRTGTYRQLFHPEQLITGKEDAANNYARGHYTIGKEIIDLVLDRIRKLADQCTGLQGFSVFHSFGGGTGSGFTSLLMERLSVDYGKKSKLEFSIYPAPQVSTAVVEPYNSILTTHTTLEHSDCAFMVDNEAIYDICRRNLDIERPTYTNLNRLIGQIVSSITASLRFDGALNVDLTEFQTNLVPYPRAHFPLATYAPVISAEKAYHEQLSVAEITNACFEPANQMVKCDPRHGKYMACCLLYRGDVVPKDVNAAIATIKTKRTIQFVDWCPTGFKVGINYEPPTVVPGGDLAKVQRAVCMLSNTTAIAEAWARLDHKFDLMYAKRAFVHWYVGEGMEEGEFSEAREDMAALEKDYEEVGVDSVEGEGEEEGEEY
Sequence of Tubulin (Sus scrofa) (P02554 whole entry, looked up): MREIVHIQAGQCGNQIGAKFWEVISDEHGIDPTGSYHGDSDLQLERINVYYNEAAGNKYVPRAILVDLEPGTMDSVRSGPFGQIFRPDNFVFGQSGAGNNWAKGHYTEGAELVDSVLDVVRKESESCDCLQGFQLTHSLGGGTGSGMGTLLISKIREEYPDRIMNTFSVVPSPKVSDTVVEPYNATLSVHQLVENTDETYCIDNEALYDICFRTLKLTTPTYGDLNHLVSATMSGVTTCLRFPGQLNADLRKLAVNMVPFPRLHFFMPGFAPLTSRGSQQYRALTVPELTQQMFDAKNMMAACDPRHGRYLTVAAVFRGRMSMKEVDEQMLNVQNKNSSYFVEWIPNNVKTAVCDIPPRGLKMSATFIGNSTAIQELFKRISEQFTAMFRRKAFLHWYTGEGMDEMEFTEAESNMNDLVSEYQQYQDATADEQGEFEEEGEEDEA

SMILES	IC50 [1]	IC50 [2]	IC50 [3]	inhibition [4]	IC50 [5]	inhibition [7]	other results
CCCN(CCC)c1c([N+](=O)[O-])cc(S(=O)(=O)N(C)c2ccccc2)cc1[N+](=O)[O-]	> 100 µM	1 µM	21 µM	< 20%	11 µM		
CCCN(CCC)c1c([N+](=O)[O-])cc(S(=O)(=O)Nc2ccccc2)cc1[N+](=O)[O-]	31 µM	0.41 µM	5 µM	89%	28 µM	14%	IC50 [6]: 6.7 µM; Survival [8]: 8 days; Activity [9]: 0; Dose [10]: 20 mg/kg
CCCN(CCC)c1c([N+](=O)[O-])cc(S(=O)(=O)Nc2cccc(OC)c2)cc1[N+](=O)[O-]	36 µM	1.3 µM	8.1 µM	39%	25 µM	< 20%	
CCCNS(=O)(=O)c1cc([N+](=O)[O-])c(N(CCC)CCC)c([N+](=O)[O-])c1		8.9 µM	54 µM	< 20%			
CCCN(CCC)c1c([N+](=O)[O-])cc(S(=O)(=O)Nc2ccccn2)cc1[N+](=O)[O-]		9.2 µM	60 µM		45 µM		
CCCN(CCC)c1c([N+](=O)[O-])cc(S(=O)(=O)Nc2cccc(Cl)c2)cc1[N+](=O)[O-]	18 µM	2.1 µM	5.5 µM	57%	8.7 µM	< 20%	
COc1cc2cc(c1Cl)N(C)C(=O)C[C@H](OC(=O)C(C)C)[C@]1(C)O[C@@H]1[C@H](C)[C@@H]1C[C@@](O)(NC(=O)O1)[C@H](OC)/C=C/C=C(\C)C2 [ANSAMITOCIN P3]	6e-05 µM				0.00047 µM		
CCCCCCN(CCCCCC)S(=O)(=O)c1cc([N+](=O)[O-])c(N(CCC)CCC)c([N+](=O)[O-])c1		> 50 µM	> 100 µM				
CCCN(CCC)c1c([N+](=O)[O-])cc(S(=O)(=O)N(C)C)cc1[N+](=O)[O-]		5.8 µM	> 100 µM				
CCCN(CCC)c1c([N+](=O)[O-])cc(S(=O)(=O)Nc2cccc(C)c2)cc1[N+](=O)[O-]	25 µM	1.9 µM	23 µM	< 20%	16 µM	< 20%	
CCCN(CCC)c1c([N+](=O)[O-])cc(S(=O)(=O)Nc2cc(Cl)cc(Cl)c2)cc1[N+](=O)[O-]	11 µM	8 µM	3.7 µM	102%	5.1 µM	< 20%	IC50 [6]: 5.8 µM
CCCN(CCC)c1c([N+](=O)[O-])cc(S(=O)(=O)N(CCC)CCC)cc1[N+](=O)[O-]		17 µM	55 µM				
CCCN(CCC)c1c([N+](=O)[O-])cc(S(=O)(=O)Nc2ccc(C)cc2)cc1[N+](=O)[O-]	21 µM	13 µM	32 µM	< 20%	11 µM	< 20%	
CCCN(CCC)c1c([N+](=O)[O-])cc(S(=O)(=O)N2CCCC2)cc1[N+](=O)[O-]		6.5 µM	47 µM				
CCCCN(CCCC)S(=O)(=O)c1cc([N+](=O)[O-])c(N(CCC)CCC)c([N+](=O)[O-])c1		38 µM	48 µM				
CCCN(CCC)c1c([N+](=O)[O-])cc(S(=O)(=O)NC(C)C)cc1[N+](=O)[O-]		4.1 µM	> 100 µM				
CCCN(CCC)c1c([N+](=O)[O-])cc(S(=O)(=O)NCC)cc1[N+](=O)[O-]		5.4 µM	> 100 µM				

SMILES	IC50 [1]	IC50 [2]	IC50 [3]	inhibition [4]	IC50 [5]	inhibition [7]	other results
CCCN(CCC)c1c([N+](=O)[O-])cc(S(=O)(=O)Nc2ccc(OC)cc2)cc1[N+](=O)[O-]	31 µM	19 µM	32 µM	< 20%	15 µM	< 20%	Activity [9]: 0; Dose [10]: No signs of toxicity
CCCN(CCC)c1c([N+](=O)[O-])cc(S(=O)(=O)N(c2ccccc2)c2ccccc2)cc1[N+](=O)[O-]	> 100 µM	7 µM	> 100 µM		> 100 µM		
CCCN(CCC)c1c([N+](=O)[O-])cc(S(=O)(=O)N(CC)CC)cc1[N+](=O)[O-]		8.3 µM	27 µM				
CCCN(CCC)c1c([N+](=O)[O-])cc(S(=O)(=O)NC2CCCC2)cc1[N+](=O)[O-]		11 µM	50 µM				inhibition [11]: < 20%; Activity [9]: 0; Dose [10]: No signs of toxicity
CCCN(CCC)c1c([N+](=O)[O-])cc(S(=O)(=O)Nc2ccc(Cl)c(Cl)c2)cc1[N+](=O)[O-]	15 µM	7.9 µM	5 µM	< 20%	7.2 µM	< 20%	
CCCCCNS(=O)(=O)c1cc([N+](=O)[O-])c(N(CCC)CCC)c([N+](=O)[O-])c1		17 µM	43 µM				
CCN(CC)c1c([N+](=O)[O-])cc(S(=O)(=O)Nc2ccccc2)cc1[N+](=O)[O-]	56 µM	2.8 µM	11 µM	< 20%	48 µM	< 20%	
CCCN(CCC)c1c([N+](=O)[O-])cc(S(N)(=O)=O)cc1[N+](=O)[O-] [ORYZALIN]	56 µM	12 µM	65 µM		44 µM		
CCCCNS(=O)(=O)c1cc([N+](=O)[O-])c(N(CCC)CCC)c([N+](=O)[O-])c1		12 µM	50 µM			< 20%	
N=C(N)c1ccc(OCCCCCOc2ccc(C(=N)N)cc2)cc1 [PENTAMIDINE]		0.013 µM					
CCCN(CCC)c1c([N+](=O)[O-])cc(S(=O)(=O)Nc2ccc(Cl)cc2)cc1[N+](=O)[O-]	16 µM	13 µM	13 µM	< 20%	10 µM	< 20%	
CCCN(CCC)c1c([N+](=O)[O-])cc(S(=O)(=O)NC2CC2)cc1[N+](=O)[O-]		3.4 µM	43 µM				
CCCCCCNS(=O)(=O)c1cc([N+](=O)[O-])c(N(CCC)CCC)c([N+](=O)[O-])c1		15 µM	26 µM				
CCCCN(CCCC)c1c([N+](=O)[O-])cc(S(=O)(=O)Nc2ccccc2)cc1[N+](=O)[O-]	13 µM	0.12 µM	2.6 µM	104%	12 µM	< 20%	IC50 [6]: 6.9 µM; Survival [12]: 8 days; Activity [9]: 0; Dose [10]: 20 mg/kg
Cc1ccc(C(=O)Nc2ccc(S(=O)(=O)O)c3cc(S(=O)(=O)O)cc(S(=O)(=O)O)c23)cc1NC(=O)c1cccc(NC(=O)Nc2cccc(C(=O)Nc3cc(C(=O)Nc4ccc(S(=O)(=O)O)c5cc(S(=O)(=O)O)cc(S(=O)(=O)O)c45)ccc3C)c2)c1 [SURAMIN]		0.21 µM					
CCCN(CCC)c1c([N+](=O)[O-])cc(S(=O)(=O)N2CCOCC2)cc1[N+](=O)[O-]		> 100 µM	> 100 µM				
CCCN(CCC)c1c([N+](=O)[O-])cc(S(=O)(=O)NC)cc1[N+](=O)[O-]		5.3 µM	> 100 µM	< 20%		< 20%	
